Bioassay records as filed in PubChem.
MLLE-PAM2 inh: inhibitors of microRNA-mediated deadenylation, human PABP1 MLLE binding. P11940. GST-MLLE / FITC-PAM2 fluorescence polarization. inhibition, % at 20 µM. 360,000 compounds, 0.36% hits; in the data active = inhibition above about 35%, passing the limit was not always enough
IMP-1 inh-1: blocks Pseudomonas aeruginosa IMP-1 metallo-beta-lactamase. purified IMP-1, nitrocefin hydrolysis, epi-absorbance fluorescence. inhibition, % at 5.6 µM. 290,000 compounds, 0.45% hits;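 active = inhibition above the mean plus 3 SD of all compounds in the same screening run, cut at about 4.5% in these data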
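System: Purified IMP-1 | Read-out basis: Percent enzyme inhibition | Controls: IMP-1 with DMSO as 0%, enzyme-free DMSO as 100% | Replicates: One well per compound | Doses: 5.6 µM nominal single concentration | Detection: Epi-absorbance fluorescence, 480 nm excitation, 530 nm emission | Incubation: 25 °C, 15 min preincubation, 25 min reaction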
PABP FP inh: PABP-poly(A) binding inhibition; P11940; PABP-poly(A) RNA binding, fluorescence polarization; calls only at 35 µM; 290,000 compounds, 1% hits; AID 2014;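 also: calls also rest on retests at 20 µM and on dose response follow-up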
VIM-2 inhibitor: inhibitors of Pseudomonas aeruginosa VIM-2 metallo-beta-lactamase. purified VIM-2, nitrocefin hydrolysis, epi-absorbance fluorescence. inhibition, % at 5.6 µM. 290,000 compounds, 0.89% hits. AID 1527;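 active = inhibition above the mean of all tested compounds plus 3 SD, cutoff set per screening run, cut at about 7.5% in these data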;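 also: red hydrolysis product quenches plate fluorescence so inhibitors raise well fluorescence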
eIF4H inh: inhibitors of RNA binding by human eIF4H; 290,000 compounds, 0.94% hits; eIF4H fluorescence polarization binding assay; inhibition, % at 35 µM;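 also: calls also rest on retests at 20 µM and on dose response follow-up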
IMP-1 inh-2: blocks IMP-1 metallo-beta-lactamase in VIM-2 selectivity screen; purified IMP-1, nitrocefin hydrolysis, epi-absorbance fluorescence; inhibition, % at 5.6 µM; shares compounds with VIM-2 inhibitor; 1,300 tested, under 10 active
VIM-2 FRET ctr: counter-screen for VIM-2 inhibitors: epi-absorbance artifacts via FRET | 1,300 compounds, 23% hits | purified VIM-2, CCF2 FRET substrate hydrolysis | inhibition, % at 5.6 µM | shares compounds with VIM-2 inhibitor;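 active = inhibition above the mean of all tested compounds plus 3 SD, cut at about 19% in these data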
TEM-1 inh: blocks E. coli TEM-1 beta-lactamase in VIM-2 selectivity screen | shares compounds with VIM-2 inhibitor | Purified TEM-1, nitrocefin hydrolysis, epi-absorbance fluorescence | inhibition, % at 5.6 µM | 1,300 compounds, 3% hits | AID 1866;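 active = inhibition above that campaign's mean inhibition plus 3 SD, cut at about 0.46% in these data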
Target sequence (P62593 whole entry, looked up): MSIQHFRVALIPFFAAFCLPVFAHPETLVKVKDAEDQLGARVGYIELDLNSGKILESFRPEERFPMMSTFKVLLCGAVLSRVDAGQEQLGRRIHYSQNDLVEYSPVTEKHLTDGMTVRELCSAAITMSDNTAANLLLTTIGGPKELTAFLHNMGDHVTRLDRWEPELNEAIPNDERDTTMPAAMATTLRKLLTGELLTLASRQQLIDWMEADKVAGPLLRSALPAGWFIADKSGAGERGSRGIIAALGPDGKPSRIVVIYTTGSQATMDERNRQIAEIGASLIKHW
VIM-2 inh conf: confirmation of P. aeruginosa VIM-2 metallo-beta-lactamase inhibitors; purified VIM-2, nitrocefin hydrolysis, epi-absorbance; inhibition, % at 5.6 µM; shares compounds with VIM-2 inhibitor; 1,300 compounds, 96% hits;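 active = inhibition of the VIM-2 beta-lactamase enzyme above about 11% from the earlier first-round screen, limit read from the data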
Large screens that a line does not name were inactive (follow-up assays come after a bar, where shown). A selection: hits, their analogues and other compounds. The true share with any hit is near 2.2%. Unless noted, no rule for the calls is given here.

COc1ccc(/C=C2\SC(=S)N(CCCC(=O)N3CCN(C)CC3)C2=O)cc1	VIM-2 inhibitor 15 | IMP-1 inh-2 inactive | VIM-2 FRET ctr inactive | TEM-1 inh inactive | VIM-2 inh conf 27
Cc1c(OC(C)C(=O)NCCCN2CCOCC2)ccc2c1oc(=O)c1ccccc12 (stereo not drawn)	VIM-2 inhibitor 19.3 | IMP-1 inh-2 inactive | VIM-2 FRET ctr inactive | TEM-1 inh inactive | VIM-2 inh conf 29.4
COc1ccc(CCn2nc(C)c([N+](=O)[O-])c2C)cc1	none
CCCCNC(=S)N(C)/N=C/c1c(F)c(F)c(F)c(F)c1F	none
CCS(=O)(=O)c1nc(S(=O)(=O)c2ccc(Cl)cc2)c(NCCN2CCOCC2)s1	none
CCN1CCN(C(=O)CSc2nc3c(c(=O)n(C)c(=O)n3C)n2C)CC1	VIM-2 inhibitor 76 | IMP-1 inh-2 inactive | VIM-2 FRET ctr inactive | TEM-1 inh inactive | VIM-2 inh conf 85
CN1CCN(c2ccc(C(=O)c3ccc(F)cc3)cc2)CC1	VIM-2 inhibitor 24.2 | IMP-1 inh-2 inactive | VIM-2 FRET ctr inactive | TEM-1 inh inactive | VIM-2 inh conf 39.9
O=c1[nH]c(SCc2n[nH]c(=S)n2-c2ccccc2)nc2ccccc12	VIM-2 inhibitor 28.0 | IMP-1 inh-2 inactive | VIM-2 FRET ctr 55.1 | TEM-1 inh inactive | VIM-2 inh conf 40.2
Cc1ccc(C(=O)Nc2ccc(N3CCN(C)CC3)cc2)cc1C	VIM-2 inhibitor 16 | IMP-1 inh-2 inactive | VIM-2 FRET ctr inactive | TEM-1 inh inactive | VIM-2 inh conf 29
COc1cc(Nc2cc(C)nc3nc(C)nn23)cc(OC)c1OC	VIM-2 inhibitor 13 | IMP-1 inh-2 inactive | VIM-2 FRET ctr inactive | TEM-1 inh inactive | VIM-2 inh conf 33
O=C(O)C1CCN(C(=O)Cc2ccccc2)CC1	none
Cc1n[nH]c(C)c1N1C(=O)c2cccc3c(Br)ccc(c23)C1=O	VIM-2 inhibitor 29.0 | IMP-1 inh-2 inactive | VIM-2 FRET ctr inactive | TEM-1 inh inactive | VIM-2 inh conf 33.4
CCOc1cccc(C(=O)NC(=S)Nc2ccc(N3CCN(CC)CC3)cc2)c1	VIM-2 inhibitor 45 | IMP-1 inh-2 inactive | VIM-2 FRET ctr inactive | TEM-1 inh inactive | VIM-2 inh conf 77
COc1ccc(C(=O)n2cnc(N)n2)cc1	none
c1ccc(-c2cnnn2-c2ccccc2)cc1	none
O=C(NCC1CCCCC1)c1cc(S(=O)(=O)N2CCOCC2)ccc1F	none (no result: IMP-1 inh-1, PABP FP inh, VIM-2 inhibitor, eIF4H inh)
CCOc1ccc(C(=O)Nc2ccc(N3CCN(C)CC3)cc2)cc1[N+](=O)[O-]	VIM-2 inhibitor 30 | IMP-1 inh-2 inactive | VIM-2 FRET ctr inactive | TEM-1 inh inactive | VIM-2 inh conf 58
NC(=O)c1c(NC(=O)c2ccco2)sc2c1CCC2	none
Cc1c(OCc2nn[nH]n2)ccc2c3c(c(=O)oc12)CCC(C)C3 (stereo not drawn)	none
Cc1ccc(N2NC(=O)/C(=C/c3ccc(-c4ccc(Cl)c(C(=O)O)c4)o3)C2=O)cc1	none
Cc1ccsc1/C=N/N=C/c1sccc1C	none
CC(C)C(OC(=O)c1nsc(Cl)c1Cl)C(=O)NCc1ccccc1 (stereo not drawn)	none
CC(C)OCCCn1c(=O)c2ccccc2n2c(CCC(=O)N3CCN(c4ccccn4)CC3)nnc12	none
Cc1c(C)c2ccc(OC(C)C(=O)NCCCn3ccnc3)c(C)c2oc1=O (stereo not drawn)	VIM-2 inhibitor 44.6 | IMP-1 inh-2 inactive | VIM-2 FRET ctr inactive | TEM-1 inh inactive | VIM-2 inh conf 53.7
CCN1CCN(c2ccc(NC(=O)c3cccc(N4CCCC4=O)c3)cc2)CC1	VIM-2 inhibitor 17 | IMP-1 inh-2 inactive | VIM-2 FRET ctr inactive | TEM-1 inh inactive | VIM-2 inh conf 22
